The experiment deals with MALME3 melanoma viability, CellTiter-Glo ATP luminescence, 24 h. As to the kind of experiment: cytotoxicity in MALME3 melanoma cells – cell-based, CellTiter-Glo luminescence, dry powder, set 3, orthogonal assay for MITF inhibitor project, dose response (AID 624362). In a few lines: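 System – MALME3 melanoma cells · Quantity – 3000 cells/well · Medium – phenol-red-free IMDM supplemented with 10% FBS · Dosing – multiple compound doses delivered by pin transfer · Incubation – 37 °C compound incubation · Technique – CellTiter-Glo luminescence measuring cellular ATP · Evaluation – ATP-based viability · Controls – 27 µM parthenolide positive control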

SMILES strings stand for the structures. Activity calls are given as the source filed them.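 The calls were made as follows: active = compounds cutting cell ATP signal whose AC50 is at most twice their top valid dose; inconclusive = flat curve with 30 to 70% signal loss, or poor fit; inactive = the rest.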 Some results are limits rather than exact numbers.

Data on 12 molecules can be found in PubChem BioAssay AID624362 (Broad Institute, 2012).

One may read the AC50 as the concentration giving half of the maximal activity seen.

Regarding `NC1=C(NS(=O)(=O)c2cccs2)C(=O)c2ccccc2C1=O`, the AC50 was 16.8 µM.

As for `O=C1C=C(NS(=O)(=O)c2cccs2)C(=O)c2ccccc21`, the AC50 was 15.3 µM.

Take `O=C1C=C(NS(=O)(=O)c2ccc(Br)cc2)C(=O)c2ccccc21`: the half-maximal activity concentration (AC50) is 14.3 µM.

With `COC1=C(Nc2ccccc2)C(=O)c2ccccc2C1=O`, the concentration at half-maximal activity (AC50) was 7.46 µM.

Take `NC1=C(NS(=O)(=O)c2ccc(Br)s2)C(=O)c2ccccc2C1=O`: the AC50 is > 70 µM (inactive).

In the case of `O=C1C(Nc2ccccc2)=C(c2ccccc2)C(=O)c2ccccc21`, the AC50 is 36 µM.

For `O=C1C=C(NS(=O)(=O)c2ccccc2)C(=O)c2ccccc21`, the half-maximal activity concentration (AC50) was 11.6 µM.

Consider `COC1=C(NS(=O)(=O)c2ccc(Br)cc2)C(=O)c2ccccc2C1=O`, for which the AC50 is 14.7 µM.

In the case of `O=C1C=C(Nc2ccccc2)C(=O)c2ccccc21`, the concentration at half-maximal activity (AC50) was 2.89 µM.

As for `NC1=C(NS(=O)(=O)c2ccccc2)C(=O)c2ccccc2C1=O`, the concentration at half-maximal activity (AC50) was 15 µM.

As for `O=C1C(NS(=O)(=O)c2ccccc2)=C(c2ccccc2)C(=O)c2ccccc21`, the AC50 is > 70 µM (inactive).

For `COC1=C(NS(=O)(=O)c2cccs2)C(=O)c2ccccc2C1=O`, the concentration at half-maximal activity (AC50) is 23.4 µM.
